According to article PMC3149718 (Molecular and cellular biochemistry, 2011):
Residue numbers refer to the chain shown, from its start.

Legend:
[1] = target: T1, 89-residue L-CPTI C-terminal peptide, W452A mutant (Rattus norvegicus, UniProt P32198, W452A); assay: FRET from CPTI aromatic amino acids to bound cis-parinaroyl-CoA; format: binding
T1 sequence (P32198 381-469 W452A): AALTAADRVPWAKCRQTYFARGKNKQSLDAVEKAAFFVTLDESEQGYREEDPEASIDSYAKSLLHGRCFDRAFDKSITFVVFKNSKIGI
Method in brief: (§1)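 Peptide (0.1 µM in PBS, pH 7.4) was titrated with cis-parinaroyl-CoA at 24°C (0–1000 nM in methods; 0–250 nM in legend), with excitation at 280 nm and a 300–450 nm scan. Spectra were background-corrected and each averaged from 5 replicates. […] Distance was obtained by the Förster equation. Values are mean ± SE, n=5.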

[2] = target: T2, 89-residue L-CPTI C-terminal peptide, W391A mutant (Rattus norvegicus, UniProt P32198, W391A); assay: as above; format: binding
T2 sequence (P32198 381-469 W391A): T1 sequence (P32198 381-469 W452A) with W11A, A72W
Method in brief: as §1

[3] = target: T3, 89-residue L-CPTI C-terminal peptide, wild-type (WT) (Rattus norvegicus, UniProt P32198); assay: as above; format: binding
T3 sequence (P32198 381-469): T1 sequence (P32198 381-469 W452A) with A72W
Method in brief: as §1

[4] = target: T2, 89-residue L-CPTI C-terminal peptide, W391A mutant; assay: Direct binding of fluorescent cis-parinaroyl-CoA
[5] = target: T1, 89-residue L-CPTI C-terminal peptide, W452A mutant; assay: Direct binding of fluorescent cis-parinaroyl-CoA
[6] = target: T1, 89-residue L-CPTI C-terminal peptide, W452A mutant; assay: Quenching of intrinsic aromatic amino acid fluorescence by palmitoyl-CoA; format: binding; settings: read-out: Quenching Kd, quenching of aromatic amino acid fluorescence of 0.1 µM W452A peptide
[7] = target: T1, 89-residue L-CPTI C-terminal peptide, W452A mutant; assay: Displacement of bound cis-parinaroyl-CoA by palmitoyl-CoA; format: binding; settings: mutant peptides (W452A), range given for both mutants
Method in brief: (§2)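 Purified 89-residue peptide (0.1 µM in PBS, pH 7.4) was preincubated with 50 nM cis-parinaroyl-CoA for 5 min at 24°C. It was then titrated with palmitoyl-CoA (0–150 nM stated for WT). Excitation was 310 nm and emission was read at 426 nm. Displacement was taken from the fall in fluorescence and plotted as percent change, and Ki was then calculated.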

[8] = target: T3, 89-residue L-CPTI C-terminal peptide, wild-type (WT); assay: as above; format: binding; settings: palmitoyl-CoA 0–150nM
Method in brief: as §2

[9] = target: T2, 89-residue L-CPTI C-terminal peptide, W391A mutant; assay: Quenching of intrinsic aromatic amino acid fluorescence by palmitoyl-CoA; format: binding; settings: read-out: Quenching Kd, quenching of aromatic amino acid fluorescence of 0.1 µM W391A peptide
[10] = target: T2, 89-residue L-CPTI C-terminal peptide, W391A mutant; assay: Displacement of bound cis-parinaroyl-CoA by palmitoyl-CoA; format: binding; settings: mutant peptides (W391A), range given for both mutants
Method in brief: as §2

Row | Donor Emission R (intermolecular distance) ([1]; from donor (W452A) quenching) [Å] | Kd ([1]; read-out: Donor Emission Kd, from decrease in donor (W452A) fluorescence) [nM] | Donor Emission R (intermolecular distance) ([2]; from donor (W391A) quenching) [Å] | Kd ([2]; read-out: Donor Emission Kd, from decrease in donor (W391A) fluorescence) [nM] | intermolecular distance determined from the increased acceptor fluorescence ([3]; CPTI WT, acceptor (cis-parinaroyl-CoA) fluorescence) [Å] | Donor Emission R (intermolecular distance) ([3]; from donor (CPTI WT) quenching, Förster equation) [Å] | Kd ([3]; read-out: Donor Emission Kd, from decrease in donor (CPTI WT) fluorescence) [nM] | binding affinity weaker than WT ([4]; mutant (W391A) versus WT, range given for both mutants) | Kd ([4]; read-out: Cpn-CoA Kd, W391A peptide 0.1 µM, PBS pH 7.4, 24°C, direct fluorescence) [nM] | binding affinity weaker than WT ([5]; mutant (W452A) versus WT, range given for both mutants) | Kd ([5]; read-out: Cpn-CoA Kd, W452A peptide 0.1 µM, PBS pH 7.4, 24°C, direct fluorescence) [nM] | Kd [6] [nM] | cis-parinaroyl-CoA displacement [7] | displacement of cis-parinaroyl-CoA [8] | Kd [9] [nM] | cis-parinaroyl-CoA displacement [10] | Structure (SMILES)
1 | 24.3 ± 0.6 | 51 ± 5 | 23.9 ± 0.6 | 88 ± 9 | 38±1 | 28 ± 1 | 35 ± 10 | 5–7 fold | 52 ± 8 | 5–7 fold | 67 ± 10 | – | – | – | – | – | CC/C=C/C=C\C=C/C=C/CCCCCCCC(=O)SCCNC(=O)CCNC(=O)[C@H](O)C(C)(C)COP(=O)(O)OP(=O)(O)OC[C@H]1O[C@@H](n2cnc3c(N)ncnc32)[C@H](O)[C@@H]1OP(=O)(O)O (relative stereo) [cis-parinaroyl-CoA]
2 | – | – | – | – | – | – | – | – | – | – | – | 16 ± 2 | 50–60% | approximately 70% | 9 ± 1 | 50–60% | CCCCCCCCCCCCCCCC(=O)SCCNC(=O)CCNC(=O)[C@H](O)C(C)(C)COP(=O)(O)OP(=O)(O)OC[C@H]1O[C@@H](n2cnc3c(N)ncnc32)[C@H](O)[C@@H]1OP(=O)(O)O [palmitoyl-CoA]
